One data set deals with Asp-N. As to the kind of experiment: Proteolytic degradation by Asp-N endoproteinase, LCMS analysis. Format: in vitro ADME. Conditions: SF8(DDDDG)2 vs linear azido-DDDDG, 2 hours. A digest of the protocol: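 The test compound and the linear pentapeptide comparator were each incubated separately at 10 μM with Asp-N, an endoproteinase that cleaves peptide bonds on the N-terminal side of aspartic acid residues.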

Data set [1] is described as follows: Histology staining of bone sections. Details: species or system mouse. The procedure, abridged: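 Thin sections of mouse tibia were treated with a 5 μM probe solution for 30 minutes and then imaged by fluorescence microscopy. For the demineralized comparison, slices were pre-treated with EDTA before staining. A charge-balanced, net-neutral peptide probe served as the control stain.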

A further data set in a line: Water solubility. Format: physicochemical. Conditions: in water.
A short description of data set [2]: Self-aggregation in water by absorption spectrum. Format: physicochemical. The following applies: absorption spectrum in water (Figures S7, S10).
The nature of data set [3]: Chemical stability of squaraine fluorophore in PBS. Format: physicochemical. The following applies: pH 7.4, followed over 15 hours (Figure S11A).

“(DDDDG)2 (bicyclic or more) [SF8(DDDDG)2]”: the “factor by which proteolytic degradation of the peptide sequence was reduced” value in the data set with Asp-N worked out at 3.8. For the same substance, in data set [1] (bone slices demineralized with pre-treatment of EDTA (Figure S26)), the “staining of demineralized bone slices” value is on record as “no staining”. Moreover, the “staining of bone histology slices” value in data set [1] (thin sections of mouse tibia bone, probe 5 μM, 30 minutes) is “strongly stained the mineral segments”. Besides, the water solubility entry in the data set “Water solubility” is listed as “high water-solubility”. For the same substance, the self-aggregation result in data set [2] is listed as “no molecular self-aggregation”.

Consider (azido-DDDDG)2 [SR(azido-DDDDG)2], for which the water solubility result in the data set “Water solubility” is on record as “low solubility”. Besides, the self-aggregation entry in data set [2] is on record as “formation of non-fluorescent H-aggregates”.

As to (azido-RRRG)2 [SR(azido-RRRG)2], the water solubility result in the data set “Water solubility” was “soluble”. The self-aggregation entry in data set [2] is on record as “unaggregated”. Also, the “chemical stability, fluorescence profile of solution” value in data set [3] is recorded as “almost completely bleached after a few hours”.
